Data set [1] can be described thus: Oral bioavailability in Lewis rat at 1 to 100 mg/kg dosed via gavage after 1.25 to 24 hrs. Format: ADME, organism-based. The conditions noted are these: in vivo.
The nature of data set [2]: Equilibrium solubility of compound at pH 6.8 by high-throughput screening method. The conditions noted are these: buffer.
Data set [3] has as its target T1, Voltage-gated inwardly rectifying potassium channel KCNH2 (Homo sapiens, UniProt Q12809). The data set can be described thus: Displacement of [3H]dofetilide from human ERG expressed in HEK293 cells after 45 mins by scintillation counting method. Background: Displacement assays read how much labelled ligand stays bound in the presence of the test substance.
Data set [4] can be described thus: Permeability assessed as drug absorption at 50 ug/ml after 5 hrs by PAMPA. The conditions noted are these: at 50 µg/mL. In general terms: PAMPA measures passive passage across an artificial lipid membrane.
Data set [5] addresses T2, Autotaxin (Homo sapiens, UniProt Q13822). Briefly: Inhibition of ATX (unknown origin) assessed as decrease in choline release.
The nature of data set [6]: Intrinsic clearance in Sprague-Dawley rat liver microsomes at 1 uM by HPLC analysis. In kind it is ADME, microsome. The following applies: read-out: CLH.
Data set [7] is described as follows: Fraction unbound in human plasma at 5 uM after 2 to 6 hrs by rapid equilibrium dialysis method. In kind it is ADME, cell-free. For orientation: In equilibrium dialysis free small molecules cross a membrane that holds back macromolecules.
In data set [8] the target is T1, Voltage-gated inwardly rectifying potassium channel KCNH2. The data set can be described thus: Inhibition of human ERG expressed in CHO-K1 cells at -90 mV holding potential by Qpatch clamp assay.
The nature of data set [9]: Half life in Sprague-Dawley rat at 1 mg/kg, iv. In kind it is ADME, organism-based. The conditions noted are these: in vivo.
The nature of data set [10]: Clearance in Sprague-Dawley rat at 1 mg/kg, iv. Format: ADME, organism-based. The following applies: in vivo.
A short description of data set [11]: Volume of distribution at steady state in Sprague-Dawley rat at 1 mg/kg, iv. Format: ADME, organism-based. The following applies: in vivo, read-out: Vdss.
Data set [12] deals with Rattus norvegicus. The data set can be described thus: AUC (0 to infinity) in Sprague-Dawley rat at 10 mg/kg, po. In kind it is ADME, organism-based. On the set-up: dose 10 mg/kg, time infinity, route oral. The conditions noted are these: in vivo.
The nature of data set [13]: Cmax in Sprague-Dawley rat at 10 mg/kg, po. In kind it is ADME, organism-based. Set-up: dose 10 mg/kg, route oral. The following applies: in vivo.
Data set [14] can be described thus: Tmax in Sprague-Dawley rat at 10 mg/kg, po. In kind it is ADME, organism-based. The following applies: in vivo.
The nature of data set [15]: Oral bioavailability in Sprague-Dawley rat at 10 mg/kg. In kind it is ADME, organism-based. The conditions noted are these: in vivo.
Data set [16] addresses T2, Autotaxin. The data set can be described thus: Inhibition of ATX in human serum assessed as reduction in LPA 18:1 levels after 3 hrs by LC-MS/MS analysis. Put shortly: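 Human serum was cleared of coagulated blood by centrifugation (2100g, 10 min, room temperature) and stored at −80 °C. It was incubated with compound (0.5 nM–10 μM) with shaking at 37 °C for 3 h. LPA was extracted into methanol with 30 mM citric acid and LPA 17:0 internal standard (0.5 µM), then quantified by LC-MS/MS (negative-ion MRM). IC50 was obtained by non-linear regression.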

The subject of data set [17] is Rattus norvegicus. The data set can be described thus: In vivo inhibition of ATX in Sprague-Dawley rat assessed as reduction in LPA 16:0 levels in serum at 0.3 mg/kg, po measured over 24 hrs by LCMS analysis relative to control. In kind it is functional. Put shortly:
(§1)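 Male Sprague-Dawley rats (n = 6 per group) were given compound or vehicle (0.5% methyl cellulose:0.5% Tween80) orally at 5 ml/kg. Tail-vein blood was taken at various times without anticoagulant, held 30 min at room temperature, and spun at 700g for 10 min. Serum was stored at −80 °C. LPA isoforms were measured by LC-MS/MS, and PK/PD was assessed with a link model.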

Data set [18] relates to Rattus norvegicus. Briefly: In vivo inhibition of ATX in Sprague-Dawley rat assessed as reduction in LPA 18:0 levels in serum at 0.3 mg/kg, po measured over 24 hrs by LCMS analysis relative to control. In kind it is functional. Put shortly:
as §1

The test system of data set [19] is Rattus norvegicus. Briefly: In vivo inhibition of ATX in Sprague-Dawley rat assessed as reduction in LPA 18:1 levels in serum at 0.3 mg/kg, po measured over 24 hrs by LCMS analysis relative to control. Format: functional. In outline:
as §1

Data set [20] deals with Rattus norvegicus. Briefly: In vivo inhibition of ATX in Sprague-Dawley rat assessed as reduction in LPA 24:4 levels in serum at 0.3 mg/kg, po measured over 24 hrs by LCMS analysis relative to control. The conditions noted are these: in the assay text read “LPA 20:4” for “LPA 24:4”. Format: functional. Put shortly:
as §1

Data set [21] deals with Rattus norvegicus. Briefly: In vivo inhibition of ATX in po dosed Sprague-Dawley rat assessed as reduction in LPA 16:0 levels in serum measured over 24 hrs by LCMS analysis. Format: functional, organism-based. In outline:
as §1

The subject of data set [22] is Rattus norvegicus. Briefly: In vivo inhibition of ATX in po dosed Sprague-Dawley rat assessed as reduction in LPA 18:0 levels in serum measured over 24 hrs by LCMS analysis. In kind it is functional, organism-based. In outline: as §1
Data set [23] has as its system Rattus norvegicus. The data set can be described thus: In vivo inhibition of ATX in po dosed Sprague-Dawley rat assessed as reduction in LPA 18:1 levels in serum measured over 24 hrs by LCMS analysis. Format: functional, organism-based. Put shortly: as §1
Data set [24] relates to Rattus norvegicus. The data set can be described thus: In vivo inhibition of ATX in po dosed Sprague-Dawley rat assessed as reduction in LPA 24:4 levels in serum measured over 24 hrs by LCMS analysis. In kind it is functional, organism-based. The conditions noted are these: in the assay text read “LPA 20:4” for “LPA 24:4”. Put shortly: as §1
Data set [25] is described as follows: Fraction unbound in rat plasma at 5 uM after 2 to 6 hrs by rapid equilibrium dialysis method. In kind it is ADME, cell-free.
Data set [26] is described as follows: Intrinsic clearance in human liver microsomes at 1 uM by HPLC analysis. In kind it is ADME, microsome. The following applies: read-out: CLH.
Data set [27] can be described thus: Thermodynamic solubility in FeSSIF. In kind it is physicochemical. The following applies: read-out: Therm_solubility.

Values after ≈ are worked out from the molar mass of the structure shown.

T1 sequence (Q12809 whole entry): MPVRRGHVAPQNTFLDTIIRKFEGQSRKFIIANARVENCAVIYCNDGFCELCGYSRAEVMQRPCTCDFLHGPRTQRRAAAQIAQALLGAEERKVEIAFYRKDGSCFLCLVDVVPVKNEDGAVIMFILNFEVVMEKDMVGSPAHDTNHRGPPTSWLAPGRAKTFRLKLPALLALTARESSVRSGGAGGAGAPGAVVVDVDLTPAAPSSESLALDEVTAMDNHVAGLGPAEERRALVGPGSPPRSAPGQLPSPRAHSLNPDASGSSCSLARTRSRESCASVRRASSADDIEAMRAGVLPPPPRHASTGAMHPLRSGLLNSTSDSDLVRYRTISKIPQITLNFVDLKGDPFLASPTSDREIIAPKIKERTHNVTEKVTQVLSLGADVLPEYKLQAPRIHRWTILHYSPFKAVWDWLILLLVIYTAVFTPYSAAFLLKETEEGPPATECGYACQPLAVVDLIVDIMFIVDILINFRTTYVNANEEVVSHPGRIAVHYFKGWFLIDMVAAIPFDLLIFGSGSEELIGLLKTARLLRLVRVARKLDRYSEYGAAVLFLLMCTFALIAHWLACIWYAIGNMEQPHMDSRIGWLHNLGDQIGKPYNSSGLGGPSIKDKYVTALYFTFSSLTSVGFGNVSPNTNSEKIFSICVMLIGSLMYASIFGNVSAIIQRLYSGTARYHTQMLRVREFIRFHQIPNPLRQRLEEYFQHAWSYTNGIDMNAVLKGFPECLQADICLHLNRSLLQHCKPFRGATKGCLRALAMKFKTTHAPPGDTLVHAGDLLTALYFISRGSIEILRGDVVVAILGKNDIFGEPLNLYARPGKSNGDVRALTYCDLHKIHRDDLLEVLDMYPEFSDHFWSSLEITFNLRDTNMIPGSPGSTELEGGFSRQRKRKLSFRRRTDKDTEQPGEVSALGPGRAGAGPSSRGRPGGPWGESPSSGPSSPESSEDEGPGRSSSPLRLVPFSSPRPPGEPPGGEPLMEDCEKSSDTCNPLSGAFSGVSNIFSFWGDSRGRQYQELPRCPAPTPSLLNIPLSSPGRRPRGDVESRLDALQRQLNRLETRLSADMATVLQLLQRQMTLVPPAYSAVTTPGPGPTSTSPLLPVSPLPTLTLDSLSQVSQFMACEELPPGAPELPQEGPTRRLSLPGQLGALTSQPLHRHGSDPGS

For `O=C(CCN1CCN(C(=O)OCc2cc(Cl)cc(Cl)c2)CC1)c1ccc2[nH]c(=O)oc2c1`, in data set [1], the bioavailability – broadly, dose-corrected exposure relative to a reference, in per cent – lay in the range of 43 to 83%. The compound also returned a solubility thermodynamic in data set [2] of 10 to 11 µg/mL (≈ 20.9 to 23 µM). Also, the IC50 (as a rule, the concentration that inhibits the measured activity by half) in [3] worked out at 2700 nM. In addition, the Drug absorption in data set [4] is on record as 81%.

Take `O=C(CCCc1c[nH]nn1)NC1CCN(C(=O)OCc2cc(Cl)cc(Cl)c2)CC1`: the IC50 at Autotaxin [5] amounted to 3.1 nM; in data set [8], 20900 nM; on Autotaxin [16], 9 nM; with Rattus norvegicus [21] it was 20 nM; with Rattus norvegicus [22] it was 20 nM; in the data set with Rattus norvegicus [23], 20 nM. Also, the IC50 in the data set on Rattus norvegicus [24] was 20 nM. For the same compound, in [4], the Drug absorption was determined as 43%. The microsomal CLint at 1 µM in data set [6] stood at 104 µL/min/mg; in data set [26], 59 µL/min/mg. In addition, the fraction unbound (in general, free concentration divided by total concentration) at 5 µM in [7] is 0.026; in data set [25], 0.04. Further, the half-life – broadly, how long it takes for the measured level to halve – in data set [9] was 5.3 h. The clearance (in general, the volume of plasma or blood freed of the substance per unit of time) in data set [10] is 16 mL/min/kg. Further, the Vd in data set [11] amounted to 2.5 L/kg. Besides, the AUC (commonly concentration integrated over time) with Rattus norvegicus [12] was found to be 17 µM·h. For the same compound, in data set [13], the Cmax – broadly, the highest concentration seen after dosing – stood at 2.85 µM. For the same compound, the Tmax (in general, the time from dosing to the highest level) in data set [14] amounted to 1.3 h. The same compound yielded a bioavailability in [15] of 68%. In addition, the inhibition in vivo at 0.3 mg/kg with Rattus norvegicus [17], in the data set on Rattus norvegicus [18], in the data set with Rattus norvegicus [19] and in the data set with Rattus norvegicus [20] was 70 to 80% throughout. Moreover, the solubility thermodynamic in [27] was found to be 126 µg/mL (≈ 286 µM).

Turning to `O=C(CCCc1c[nH]nn1)NC1CCN(C(=O)OCc2ccc(C(F)(F)F)cc2)CC1`, the IC50 at Autotaxin [5] was determined as 39 nM. In addition, the Drug absorption in [4] came to 35%.

Consider `O=C(CCCc1c[nH]nn1)NC1CCN(C(=O)OCc2ccc(Cl)cc2Cl)CC1`, for which, in [4], the Drug absorption is 43%.

Consider `O=C(CCc1c[nH]nn1)NC1CCN(C(=O)OCc2cc(Cl)cc(Cl)c2)CC1`, for which the microsomal CLint at 1 µM in data set [6] turned out to be 75 µL/min/mg.

In the case of `O=C(NCCN1CCN(C(=O)OCc2cc(Cl)cc(Cl)c2)CC1)c1c[nH]c(=O)o1`, the solubility thermodynamic in data set [2] was 60 µg/mL (≈ 135 µM). In addition, the IC50 on Autotaxin [5] was 370 nM. For the same compound, the Drug absorption in data set [4] worked out at 35%.

`O=C(NCCC1CCN(C(=O)OCc2cc(Cl)cc(Cl)c2)CC1)c1c[nH]c(=O)o1` displayed a solubility thermodynamic in data set [2] of 80 µg/mL (≈ 181 µM). Also, on Autotaxin [5], the IC50 was found to be 86 nM. For the same compound, in data set [4], the Drug absorption is 68%.

Turning to `CN(CCC1CCN(C(=O)OCc2cc(Cl)cc(Cl)c2)CC1)C(=O)c1c[nH]c(=O)o1`, the microsomal CLint at 1 µM in data set [6] worked out at 235 µL/min/mg. The compound also registered a fraction unbound at 5 µM in [7] of 0.005. In data set [9], this compound gave a half-life of 4.8 h. Further, the clearance in [10] was determined as 12 mL/min/kg. In addition, the Vd in data set [11] was found to be 2.2 L/kg. The AUC in the data set on Rattus norvegicus [12] turned out to be 25 µM·h. The compound also returned a Cmax in [13] of 3.4 µM. The Tmax in [14] was found to be 2.5 h. Besides, the bioavailability in data set [15] came out at 80%.

On to `O=C(CCCc1c[nH]nn1)NC1CCN(C(=O)OCc2cc(F)cc(Cl)c2)CC1`, for which the Drug absorption in data set [4] turned out to be 35%.

Turning to `N#Cc1cc(Cl)cc(COC(=O)N2CCC(NC(=O)CCCc3c[nH]nn3)CC2)c1`, the IC50 at Autotaxin [5] stood at 7.7 nM. Moreover, the Drug absorption in [4] came to 21%.

Turning to `CN(CCC1CCN(C(=O)OCc2cc(Cl)cc(Cl)c2)CC1)C(=O)c1c[nH]nn1`, the IC50 was 150 nM at Autotaxin [5] and 8600 nM in data set [8]. Moreover, the Drug absorption in [4] stood at 97%. Also, in data set [6], the microsomal CLint at 1 µM worked out at 51 µL/min/mg.

`CN(C(=O)CCCc1c[nH]nn1)C1CCN(C(=O)OCc2cc(Cl)cc(Cl)c2)CC1`: in data set [4], the Drug absorption is recorded as 89%.

On to `O=C(CCN1CCN(C(=O)OCC2CCCCC2)CC1)c1ccc2[nH]c(=O)oc2c1`, for which the IC50 at Autotaxin [5] amounted to 240 nM.

Regarding `Cn1cc(CCCC(=O)NC2CCN(C(=O)OCc3cc(Cl)cc(Cl)c3)CC2)nn1`, the IC50 on Autotaxin [5] was determined as 1370 nM.

`O=C(OCc1cc(Cl)cc(Cl)c1)N1CC(N2CCN(C(=O)c3ccc4[nH]c(=O)oc4c3)CC2)C1`: the IC50 on Autotaxin [5] is 3.9 nM.

For the compound `O=C(CCN1CCN(C(=O)OCC2CCCC2)CC1)c1ccc2[nH]c(=O)oc2c1`, the concentration for half-maximal inhibition (IC50) on Autotaxin [5] was 170 nM.

For the compound `O=C(NCC1(O)CCN(C(=O)OCc2cc(Cl)cc(Cl)c2)CC1)c1ccc2[nH]c(=O)oc2c1`, at Autotaxin [5], the IC50 is 8 nM.

In the case of `O=C(CCN1CCN(C(=O)OCc2ccccc2)CC1)c1ccc2[nH]c(=O)oc2c1`, the IC50 on Autotaxin [5] is 130 nM.

As to `O=C(NCCC1CN(C(=O)OCc2cc(Cl)cc(Cl)c2)CCO1)c1ccc2[nH]c(=O)oc2c1` (racemic), the IC50 at Autotaxin [5] was 10 nM.

With `O=C(OCc1cc(Cl)cc(Cl)c1)N1CCC(N2CCN(C(=O)c3ccc4[nH]c(=O)oc4c3)CC2)C1` (racemic), the IC50 on Autotaxin [5] came to 18 nM.

Source of the values: ChEMBL document CHEMBL4118209, “Development of autotaxin inhibitors: A series of zinc binding triazoles” (Bioorg Med Chem Lett, 2018).
